Reference: ChEMBL document CHEMBL5625166, “Disulfide-incorporated lipid prodrugs of cidofovir: Synthesis, antiviral activity, and release mechanism” (Eur J Med Chem, 2023)

Key:
[1] = Therapeutic index, ratio of CC50 for human A549 cells to IC50 for VAVC infected in human A549 cells; type: toxicity, cell-based; details: read-out: Ratio CC50/IC50
Vaccinia virus [2] = assay: Antiviral activity against VACV infected in A549 cells assessed as reduction in cytopathic effect incubated for 96 hrs by neutral red based spectrophotometric analysis; type: functional, organism-based; details: Orthopoxvirus vaccinia, A549, 96 h
[3] = Therapeutic index, ratio of CC50 for human A549 cells to IC50 for AdV5 infected in human A549 cells; type: toxicity, cell-based; details: read-out: Ratio CC50/IC50
A549 = assay: Cytotoxicity against human A549 cells incubated for 72 hrs by neutral red based spectrophotometric analysis; type: toxicity, cell-based; details: a549, 72 h
Method in brief: (§1)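 Cells seeded at 3 × 10^4 cells/well and grown 24 h at 37 °C, 5% CO2. Two-fold compound dilutions starting at 200.0 μM applied for 72 h. Neutral red (40 μg/mL) added for 4 h, cells washed and destained in ethanol/acetic acid. OD read at 540 nm against cell-free blanks. CC50 from triplicates.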

Human adenovirus 5 [4] = assay: Antiviral activity against AdV5 infected in A549 cells assessed as reduction in cytopathic effect incubated for 72 hrs by neutral red based spectrophotometric analysis; type: functional, organism-based; details: Human mastadenovirus C, A549, 72 h
[5] = Cytotoxicity against African green monkey Vero cells incubated for 72 hrs by neutral red based spectrophotometric analysis; type: toxicity, cell-based; details: chlorocebus sabaeus; method in brief: as §1
[6] = Therapeutic index, ratio of CC50 for African green monkey Vero cells to IC50 for VAVC infected in african green monkey Vero cells; type: toxicity; details: read-out: Ratio CC50/IC50
Vaccinia virus [7] = assay: Antiviral activity against VACV infected in Vero cells assessed as reduction in cytopathic effect incubated for 96 hrs by neutral red based spectrophotometric analysis; type: functional, organism-based; details: Orthopoxvirus vaccinia
[8] = Stability of the compound in SIF assessed as remaining compound after 360 mins; type: ADME; details: read-out: Stability
Method in brief: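 Incubated in simulated intestinal fluid at 37 °C, remaining compound measured at 360 min.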

[9] = Stability in human plasma assessed as half life; type: ADME, cell-free
Method in brief: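 Incubated in pooled human plasma at 37 °C, half-life determined.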

Lipid bilayer = assay: Induction of micelles formation in PBS at pH 7.4 by TEM analysis; type: physicochemical; details: buffer
Method in brief: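 Conjugates at 50.0 μM in pH 7.4 phosphate buffer, imaged by transmission electron microscopy for micelle formation.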

[10] = Stability of the compound in phosphate buffer at pH 7.4 assessed as compound remaining measured upto 400 mins in presence of GSH by HPLC method; type: physicochemical; details: for remaining at 6.667 h: phosphate buffer with GSH, pH 7.4, read-out: Stability; for Stability: buffer, pH 7.4, 6.667 h
[11] = Stability in SGF assessed as remaining compound after 120 mins; type: ADME; details: read-out: Stability
Method in brief: (§2)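 Incubated in simulated gastric fluid at 37 °C, remaining compound measured at 120 min.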

Human adenovirus 5 [12] = assay: Potency index, ratio of BCV IC50 to test compound IC50 for antiviral activity against AdV5 infected in A549 cells assessed as reduction in cytopathic effect incubated for 72 hrs by neutral red based spectrophotometric analysis; type: functional
[13] = Stability of the compound in SGF after 120 mins; type: ADME; details: simulated gi fluid, 2 h; method in brief: as §2
[14] = Stability of the compound in PBS at pH 7.4 assessed as micelles formation after 4 hrs in presence of GSH by TEM analysis; type: physicochemical; details: buffer, pH 7.4, 4 h
Method in brief: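 Micelles in pH 7.4 phosphate buffer re-imaged by TEM after 4 h incubation with GSH.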

[15] = Stability of the compound in phosphate buffer at pH 7.4 assessed as compound remaining measured after 360 mins in presence of GSH by HPLC method; type: physicochemical; details: phosphate buffer with GSH, read-out: Stability
Method in brief: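 Conjugate incubated with 20 mM GSH in pH 7.4 phosphate buffer at 37 °C. Percent remaining monitored by HPLC over time, up to 360 min.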

| Structure (SMILES) | selectivity ratio [1] | IC50 (Vaccinia virus [2]) [nM] | selectivity ratio [3] | CC50 (A549) [µM] | IC50 (Human adenovirus 5 [4]) [nM] | CC50 [5] [µM] | selectivity ratio [6] | IC50 (Vaccinia virus [7]) [nM] | remaining at 6 h [8] [%] | t1/2 [9] [h] | Activity (Lipid bilayer) | remaining at 6.667 h [10] [%] | remaining at 2 h [11] [%] | Ratio IC50 (Human adenovirus 5 [12]) | Stability [13] | Stability [14] | Stability [10] | remaining at 6 h [15] [%] |
| --- | --- | --- | --- | --- | --- | --- | --- | --- | --- | --- | --- | --- | --- | --- | --- | --- | --- | --- |
| CCCCCCCCCCCCSSCCCOP(=O)(O)CO[C@H](CO)Cn1ccc(N)nc1=O | 23.5 | 2020 | 37.7 | 47.6 | 1260 | 33.3 | 5.09 | 6540 | – | – | – | – | – | – | – | – | – | – |
| CCCCCCCCCCCCCCCCSSCCCOP(=O)(O)CO[C@H](CO)Cn1ccc(N)nc1=O | 116 | 401 | 156 | 46.7 | 300 | 12.7 | 46.3 | 274 | – | – | – | – | – | – | – | – | – | – |
| CCCCCCCCCCCCSSCCCCOP(=O)(O)CO[C@H](CO)Cn1ccc(N)nc1=O | 76.8 | 1050 | 317 | 80.6 | 255 | 35 | 40.6 | 861 | – | – | – | – | – | – | – | – | – | – |
| CCCCCCCCSSCCCCCCOP(=O)(O)CO[C@H](CO)Cn1ccc(N)nc1=O | > 4 | > 50000 | – | > 200 | – | > 200 | > 4.05 | 49300 | – | – | – | – | – | – | – | – | – | – |
| CCCCCCCCCCCCCCCCSSCCOP(=O)(O)CO[C@H](CO)Cn1ccc(N)nc1=O.N | 96.1 | 90 | 55.2 | 8.69 | 157 | 2.58 | 37.7 | 68 | > 90 | 3.237 | Active | 81 | 68 | – | – | – | – | – |
| CCCCCCCCCCCCCCCCSSCCCCOP(=O)(O)CO[C@H](CO)Cn1ccc(N)nc1=O.N | 18.8 | 1650 | 232 | 31 | 134 | 12.5 | 41 | 304 | > 90 | 4.375 | Active | – | – | 2 | Stable | – | – | – |
| CCCCCCCCCCCCCCCCCCSSCCOP(=O)(O)CO[C@H](CO)Cn1ccc(N)nc1=O.N | 136 | 104 | 73.1 | 14.1 | 193 | 4.9 | 34.8 | 141 | – | – | Active | 93 | – | – | – | Stable | – | – |
| CCCCCCCCCCSSCCOP(=O)(O)CO[C@H](CO)Cn1ccc(N)nc1=O | 10.4 | 6270 | 5.2 | 65.2 | 12500 | 81.3 | 32.7 | 2490 | – | – | – | – | – | – | – | – | – | – |
| CCCCCCCCCCSSCCCCOP(=O)(O)CO[C@H](CO)Cn1ccc(N)nc1=O | 3.55 | 45700 | – | 162 | – | 95.8 | 2.36 | 40600 | – | – | – | – | – | – | – | – | – | – |
| CCCCCCCCCCCCCCSSCCCCCCOP(=O)(O)CO[C@H](CO)Cn1ccc(N)nc1=O.N | 136 | 593 | 295 | 80.8 | 274 | 8.56 | 15.6 | 549 | – | – | Active | – | – | – | – | – | Stable | – |
| CCCCCCCCCCSSCCCCCCOP(=O)(O)CO[C@H](CO)Cn1ccc(N)nc1=O | 45.2 | 4290 | 83.9 | 194 | 2310 | 115 | 18.4 | 6270 | – | – | – | – | – | – | – | – | – | – |
| CCCCCCCCCCCCSSCCCCCCOP(=O)(O)CO[C@H](CO)Cn1ccc(N)nc1=O.N | 160 | 838 | 725 | 134 | 185 | 15.2 | 17.8 | 854 | > 90 | 4.45 | – | – | – | – | Stable | – | – | – |
| CCCCCCCCCCCCCCSSCCCCOP(=O)(O)CO[C@H](CO)Cn1ccc(N)nc1=O.N | 74 | 599 | 115 | 44.3 | 384 | 18.1 | 35 | 517 | – | – | – | – | – | – | – | – | Stable | – |
| CCCCCCCCCCCCSSCCOP(=O)(O)CO[C@H](CO)Cn1ccc(N)nc1=O | 216 | 217 | 59.1 | 47 | 795 | 14.3 | 39.2 | 365 | – | – | – | – | – | – | – | – | – | – |
| CCCCCCCCCCCCCCSSCCCOP(=O)(O)CO[C@H](CO)Cn1ccc(N)nc1=O.N | 227 | 223 | 92.6 | 50.7 | 548 | 13.9 | 49.3 | 283 | – | – | – | – | – | – | – | – | Stable | – |
| CCCCCCCCCCCCCCSSCCOP(=O)(O)CO[C@H](CO)Cn1ccc(N)nc1=O.N | 186 | 79 | 93.7 | 14.7 | 157 | 6.53 | 68 | 96 | > 90 | 2.144 | Active | – | 77 | – | – | – | – | 13 |
| CCCCCCCCCCCCCCCCCCSSCCCOP(=O)(O)CO[C@H](CO)Cn1ccc(N)nc1=O | 44.6 | 724 | 17.3 | 32.3 | 1860 | 9.87 | 22.7 | 436 | – | – | – | – | – | – | – | – | – | – |
| CCCCCCCCCCSSCCCOP(=O)(O)CO[C@H](CO)Cn1ccc(N)nc1=O | 5.91 | 22000 | – | 130 | – | 182 | 5.77 | 31500 | – | – | – | – | – | – | – | – | – | – |
| CCCCCCCCCCCCCCCCOCCCOP(=O)(O)CO[C@H](CO)Cn1ccc(N)nc1=O [BRINCIDOFOVIR] | 67 | 300 | 81.8 | 20.1 | 245 | 13.9 | 70.7 | 196 | > 90 | > 24 | – | – | 43 | – | – | – | – | – |
